# pIC50: −log10 of the molar value. Activity calls are given as the source filed them. The rule behind the calls is not given here.
# Experiments:
# [1] = (§1) Immunosuppressive activity in C57BL/6 mouse splenocytes assessed as inhibition of concanavalin A-induced cell proliferation at 90 uM after 72 hrs by MTT assay; type: functional; details: C57BL/6, Splenocyte
# In short: (§2)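 Splenocytes pooled from two spleens of 8-week-old female C57BL/6 mice, red cells lysed with 20 mM Tris-HCl/140 mM NH4Cl, seeded 1.5×10^5/well. Stimulated with 1 μg/mL ConA, compounds diluted from DMSO into RPMI with 10% FCS and 50 μM mercaptoethanol. 72 h at 37 °C, 5% CO2. MTT 4 h, OD 570 nm, sextuplicate. Inhibition = (control OD − treated OD)/control OD × 100.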
# [2] = (§3) Immunosuppressive activity in C57BL/6 mouse splenocytes assessed as inhibition of concanavalin A-induced cell proliferation at 30 uM after 72 hrs by MTT assay; type: functional; details: C57BL/6, Splenocyte; in short: as §2
# [3] = molecular target: Serine/threonine-protein kinase pim-1 (Homo sapiens, UniProt P11309); assay: Inhibition of recombinant Pim1 after 1 hr
# Serine/threonine-protein kinase pim-1, sequence (P11309 whole entry): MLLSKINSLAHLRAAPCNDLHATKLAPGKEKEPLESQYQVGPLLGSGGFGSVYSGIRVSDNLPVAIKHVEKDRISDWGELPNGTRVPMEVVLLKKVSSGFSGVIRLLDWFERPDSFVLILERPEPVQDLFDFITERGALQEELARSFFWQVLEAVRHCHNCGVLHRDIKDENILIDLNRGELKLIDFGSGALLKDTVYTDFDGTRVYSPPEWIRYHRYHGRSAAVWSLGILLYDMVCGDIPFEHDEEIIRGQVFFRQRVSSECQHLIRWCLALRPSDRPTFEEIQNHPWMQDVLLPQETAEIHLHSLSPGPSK
# In short: (§4)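 Recombinant kinase with substrate and 10 μM ATP, 1 h incubation. Compound at 10 final concentrations, 3.16 nM-100 μM. Activity read by AlphaScreen Protein-A detection after bead-mix stop; IC50 derived.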
# [4] = molecular target: Tyrosine-protein kinase JAK2 (Homo sapiens, UniProt O60674); assay: Inhibition of recombinant JAK2 after 1 hr; in short: as §4
# Tyrosine-protein kinase JAK2, sequence (O60674 whole entry): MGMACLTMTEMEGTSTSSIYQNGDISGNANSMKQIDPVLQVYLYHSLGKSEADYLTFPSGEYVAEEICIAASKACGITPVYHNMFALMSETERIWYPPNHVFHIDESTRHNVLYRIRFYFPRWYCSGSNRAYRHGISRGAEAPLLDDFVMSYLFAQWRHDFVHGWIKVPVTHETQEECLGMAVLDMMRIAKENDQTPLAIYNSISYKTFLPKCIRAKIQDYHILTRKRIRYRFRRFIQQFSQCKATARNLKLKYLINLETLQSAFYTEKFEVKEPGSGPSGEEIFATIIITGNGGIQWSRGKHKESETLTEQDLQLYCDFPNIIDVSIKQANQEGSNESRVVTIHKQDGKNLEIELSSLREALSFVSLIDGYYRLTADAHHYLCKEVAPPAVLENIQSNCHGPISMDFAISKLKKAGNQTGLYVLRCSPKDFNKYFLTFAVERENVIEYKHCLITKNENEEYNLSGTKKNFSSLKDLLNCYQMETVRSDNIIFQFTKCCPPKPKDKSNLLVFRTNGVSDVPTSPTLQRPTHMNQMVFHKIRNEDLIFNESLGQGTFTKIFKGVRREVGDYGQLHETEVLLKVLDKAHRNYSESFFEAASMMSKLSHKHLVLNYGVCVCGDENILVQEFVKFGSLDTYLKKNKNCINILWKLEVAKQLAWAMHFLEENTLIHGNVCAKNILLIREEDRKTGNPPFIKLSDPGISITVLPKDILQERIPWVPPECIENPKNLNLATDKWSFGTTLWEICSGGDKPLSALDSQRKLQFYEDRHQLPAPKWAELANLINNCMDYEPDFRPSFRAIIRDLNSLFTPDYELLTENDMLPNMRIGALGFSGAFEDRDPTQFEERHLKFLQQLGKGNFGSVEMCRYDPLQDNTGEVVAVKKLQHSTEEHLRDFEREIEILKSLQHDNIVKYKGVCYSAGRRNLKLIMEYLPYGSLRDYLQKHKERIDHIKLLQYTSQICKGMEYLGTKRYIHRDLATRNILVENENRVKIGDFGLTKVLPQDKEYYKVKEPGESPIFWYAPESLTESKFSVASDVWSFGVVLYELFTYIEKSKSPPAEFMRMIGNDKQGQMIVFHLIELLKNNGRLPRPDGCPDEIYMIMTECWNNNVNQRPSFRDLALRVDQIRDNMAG
# Mus musculus [5] = assay: Immunosuppressive activity in delayed-type hypersensitivity BALB/C mouse model assessed as inhibition of sheep RBC-induced foot-pad swelling at 50 mg/kg, po qd for 5 days measured after 24 hrs last post dose; type: functional, organism-based; set-up: dose 50 mg/kg
# In short: (§5)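 Groups of five female BALB/c mice, 8-9 weeks old, primed iv with 5×10^6 SRBC in PBS. Compound in olive oil given orally daily for 5 days, from priming to challenge. Day 4: 3-4×10^8 SRBC into right hind footpad, PBS into left. Swelling difference read 24 h later; inhibition taken against untreated controls. Mean ± SEM, Dunnett test.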
# [6] = molecular target: T1, Tyrosine-protein kinase JAK3 (Homo sapiens, UniProt P52333); assay: Inhibition of recombinant JAK3 after 1 hr; in short: as §4
# T1 sequence (P52333 whole entry): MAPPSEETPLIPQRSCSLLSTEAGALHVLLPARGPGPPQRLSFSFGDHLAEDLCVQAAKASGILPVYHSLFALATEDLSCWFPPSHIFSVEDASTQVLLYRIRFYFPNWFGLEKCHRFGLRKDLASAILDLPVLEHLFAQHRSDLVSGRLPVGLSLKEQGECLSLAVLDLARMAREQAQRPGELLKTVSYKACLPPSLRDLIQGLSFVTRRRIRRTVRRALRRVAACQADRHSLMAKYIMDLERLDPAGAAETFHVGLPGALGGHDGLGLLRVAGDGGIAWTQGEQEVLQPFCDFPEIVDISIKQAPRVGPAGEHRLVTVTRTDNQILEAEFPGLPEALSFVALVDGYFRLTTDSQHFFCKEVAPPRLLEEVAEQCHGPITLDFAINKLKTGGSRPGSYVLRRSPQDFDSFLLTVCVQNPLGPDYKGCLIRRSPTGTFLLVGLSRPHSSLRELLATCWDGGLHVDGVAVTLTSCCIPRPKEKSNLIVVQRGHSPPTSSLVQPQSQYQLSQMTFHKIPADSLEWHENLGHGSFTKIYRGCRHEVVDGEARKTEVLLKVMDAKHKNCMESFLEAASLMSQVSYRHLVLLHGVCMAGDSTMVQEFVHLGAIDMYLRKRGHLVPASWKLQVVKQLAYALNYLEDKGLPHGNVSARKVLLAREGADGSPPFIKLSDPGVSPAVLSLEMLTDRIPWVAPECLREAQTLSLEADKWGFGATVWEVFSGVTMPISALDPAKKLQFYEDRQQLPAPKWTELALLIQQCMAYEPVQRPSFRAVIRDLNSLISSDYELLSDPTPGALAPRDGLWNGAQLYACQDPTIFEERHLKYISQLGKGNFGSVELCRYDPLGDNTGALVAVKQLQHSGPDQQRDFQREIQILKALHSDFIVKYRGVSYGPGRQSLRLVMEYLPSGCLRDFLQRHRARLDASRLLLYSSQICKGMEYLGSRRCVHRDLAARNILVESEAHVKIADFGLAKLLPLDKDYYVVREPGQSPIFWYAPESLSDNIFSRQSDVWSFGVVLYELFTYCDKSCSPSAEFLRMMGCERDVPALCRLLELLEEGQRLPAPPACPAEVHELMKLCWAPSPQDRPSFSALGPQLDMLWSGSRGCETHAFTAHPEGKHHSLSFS
# [7] = Cytotoxicity in C57BL/6 mouse splenocytes assessed as reduction of cell viability at 90 uM after 48 hrs by MTT assay; type: cell-based; details: splenocyte
# Mus musculus [8] = assay: Acute toxicity in BALB/C mouse at 50 to 120 mg/kg, po qd for 5 days; type: organism-based; set-up: dose 50-120 mg/kg, route oral; details: in vivo, 120 h
# In short: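 Female BALB/C mice, 8-9 weeks old, groups of five. Dosed orally once daily for 5 days in olive oil, from priming to challenge, within a DTH study: primed iv with 5×10^6 SRBC, footpad challenge with SRBC on day 4. Acute toxicity judged by observation against untreated control mice over the 5-day treatment.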
# [9] = molecular target: Homeodomain-interacting protein kinase 1 (Homo sapiens, UniProt Q86Z02); assay: Inhibition of recombinant HIPK1 after 1 hr; in short: as §4
# [10] = Inhibition of recombinant ERK after 1 hr; in short: as §4
# Mus musculus [11] = assay: Immunosuppressive activity in delayed-type hypersensitivity po dosed BALB/C mouse model assessed as inhibition of sheep RBC-induced foot-pad swelling administered qd for 5 days measured after 24 hrs last post dose; type: functional, organism-based; in short: as §5
# [12] = molecular target: High affinity nerve growth factor receptor (Homo sapiens, UniProt P04629); assay: Inhibition of recombinant TrkA after 1 hr; in short: as §4
# High affinity nerve growth factor receptor, sequence (P04629 whole entry): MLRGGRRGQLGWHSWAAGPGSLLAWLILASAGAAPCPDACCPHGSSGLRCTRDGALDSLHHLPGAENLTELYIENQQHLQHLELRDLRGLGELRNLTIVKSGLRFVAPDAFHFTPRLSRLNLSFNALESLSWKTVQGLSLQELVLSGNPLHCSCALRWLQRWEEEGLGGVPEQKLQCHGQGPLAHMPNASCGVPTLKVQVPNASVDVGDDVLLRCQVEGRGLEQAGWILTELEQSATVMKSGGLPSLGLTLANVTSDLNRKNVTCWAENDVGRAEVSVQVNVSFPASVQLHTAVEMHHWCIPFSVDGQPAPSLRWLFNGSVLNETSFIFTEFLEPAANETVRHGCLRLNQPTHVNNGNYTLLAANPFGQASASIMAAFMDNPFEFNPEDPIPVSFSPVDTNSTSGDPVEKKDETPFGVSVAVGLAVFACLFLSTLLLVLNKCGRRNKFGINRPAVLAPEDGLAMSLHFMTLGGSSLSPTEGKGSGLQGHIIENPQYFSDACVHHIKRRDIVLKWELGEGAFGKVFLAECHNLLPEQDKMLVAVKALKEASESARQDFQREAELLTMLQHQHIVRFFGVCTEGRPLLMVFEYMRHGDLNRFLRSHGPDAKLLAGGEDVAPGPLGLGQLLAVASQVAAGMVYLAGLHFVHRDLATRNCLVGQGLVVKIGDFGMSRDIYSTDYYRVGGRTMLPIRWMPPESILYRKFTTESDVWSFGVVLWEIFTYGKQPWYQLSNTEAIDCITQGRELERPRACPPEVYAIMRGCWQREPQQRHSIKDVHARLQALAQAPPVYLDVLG
# [13] = (§6) Immunosuppressive activity in C57BL/6 mouse splenocytes assessed as inhibition of cell proliferation after 72 hrs by MTT assay; type: functional, cell-based; details: C57BL/6, Splenocyte; in short: as §2
# Splenocyte [14] = assay: as §6; type: functional, cell-based; in short: as §2
# [15] = molecular target: Vascular endothelial growth factor receptor 2 (Homo sapiens, UniProt P35968); assay: Inhibition of recombinant KDR after 1 hr; in short: as §4
# [16] = molecular target: Tyrosine-protein kinase Yes (Homo sapiens, UniProt P07947); assay: Inhibition of recombinant YES after 1 hr; in short: as §4
# Tyrosine-protein kinase Yes, sequence (P07947 whole entry): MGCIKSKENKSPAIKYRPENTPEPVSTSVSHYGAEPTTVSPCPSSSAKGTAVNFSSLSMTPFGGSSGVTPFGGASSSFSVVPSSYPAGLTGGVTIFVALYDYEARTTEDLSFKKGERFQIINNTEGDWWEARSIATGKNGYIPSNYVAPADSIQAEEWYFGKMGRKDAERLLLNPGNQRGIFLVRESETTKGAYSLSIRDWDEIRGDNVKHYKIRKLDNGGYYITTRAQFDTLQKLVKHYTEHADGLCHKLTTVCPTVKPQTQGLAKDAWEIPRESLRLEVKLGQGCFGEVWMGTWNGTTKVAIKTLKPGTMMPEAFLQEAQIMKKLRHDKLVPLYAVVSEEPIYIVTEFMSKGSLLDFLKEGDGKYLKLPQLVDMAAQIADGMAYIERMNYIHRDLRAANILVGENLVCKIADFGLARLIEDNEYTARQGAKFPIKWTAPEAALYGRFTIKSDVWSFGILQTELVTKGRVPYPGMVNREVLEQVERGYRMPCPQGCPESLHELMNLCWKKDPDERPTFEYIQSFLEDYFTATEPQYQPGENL
# Aurora kinase A = molecular target: T2, Aurora kinase A (Homo sapiens, UniProt O14965); assay: Inhibition of recombinant aurora A after 1 hr; in short: as §4
# T2 sequence (O14965 whole entry): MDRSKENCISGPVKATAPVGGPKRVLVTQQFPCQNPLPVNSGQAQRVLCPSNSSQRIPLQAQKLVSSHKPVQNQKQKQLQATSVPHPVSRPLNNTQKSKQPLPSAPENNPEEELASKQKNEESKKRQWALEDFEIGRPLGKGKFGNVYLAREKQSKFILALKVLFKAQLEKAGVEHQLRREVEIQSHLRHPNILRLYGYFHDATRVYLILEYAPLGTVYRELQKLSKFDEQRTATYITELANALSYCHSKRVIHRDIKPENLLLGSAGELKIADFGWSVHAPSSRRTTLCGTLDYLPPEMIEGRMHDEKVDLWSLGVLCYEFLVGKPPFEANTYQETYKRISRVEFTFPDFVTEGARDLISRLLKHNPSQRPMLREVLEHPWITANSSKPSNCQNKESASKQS
# [17] = molecular target: Tyrosine-protein kinase ABL1 (Homo sapiens, UniProt P00519); assay: Inhibition of recombinant c-Abl after 1 hr; in short: as §4
# Tyrosine-protein kinase ABL1, sequence (P00519 whole entry): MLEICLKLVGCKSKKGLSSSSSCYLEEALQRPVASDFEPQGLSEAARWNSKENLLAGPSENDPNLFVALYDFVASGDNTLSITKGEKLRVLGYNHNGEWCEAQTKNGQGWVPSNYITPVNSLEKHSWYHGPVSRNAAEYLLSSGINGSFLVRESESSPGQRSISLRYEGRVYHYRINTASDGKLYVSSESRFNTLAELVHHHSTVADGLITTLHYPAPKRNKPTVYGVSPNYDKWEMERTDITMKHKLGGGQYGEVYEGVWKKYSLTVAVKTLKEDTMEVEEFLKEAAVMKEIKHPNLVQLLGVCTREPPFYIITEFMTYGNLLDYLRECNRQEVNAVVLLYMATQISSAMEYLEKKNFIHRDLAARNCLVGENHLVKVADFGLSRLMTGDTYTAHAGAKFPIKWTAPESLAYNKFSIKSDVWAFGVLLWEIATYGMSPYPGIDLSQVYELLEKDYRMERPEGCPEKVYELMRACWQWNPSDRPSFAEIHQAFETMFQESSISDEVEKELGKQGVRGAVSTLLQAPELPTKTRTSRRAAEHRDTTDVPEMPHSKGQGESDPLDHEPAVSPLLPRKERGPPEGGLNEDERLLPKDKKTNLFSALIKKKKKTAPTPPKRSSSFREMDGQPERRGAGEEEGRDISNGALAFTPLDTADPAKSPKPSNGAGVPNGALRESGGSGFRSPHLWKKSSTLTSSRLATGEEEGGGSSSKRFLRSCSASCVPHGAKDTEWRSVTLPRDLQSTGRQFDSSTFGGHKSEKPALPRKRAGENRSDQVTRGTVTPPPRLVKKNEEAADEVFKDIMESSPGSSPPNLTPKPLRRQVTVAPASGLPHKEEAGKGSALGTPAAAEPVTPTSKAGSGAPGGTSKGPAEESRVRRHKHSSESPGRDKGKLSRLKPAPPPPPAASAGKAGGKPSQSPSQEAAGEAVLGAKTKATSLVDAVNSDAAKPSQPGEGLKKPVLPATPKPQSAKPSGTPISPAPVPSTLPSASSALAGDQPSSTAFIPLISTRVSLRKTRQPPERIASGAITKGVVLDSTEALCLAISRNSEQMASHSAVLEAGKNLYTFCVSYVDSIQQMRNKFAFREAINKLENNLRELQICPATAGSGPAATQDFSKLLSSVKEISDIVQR
# Splenocyte [18] = assay: as §3; type: functional; in short: as §2
# Splenocyte [19] = assay: as §1; type: functional; in short: as §2
# Mus musculus [20] = assay: Immunosuppressive activity in delayed-type hypersensitivity BALB/C mouse model assessed as inhibition of sheep RBC-induced foot-pad swelling at 50 to 120 mg/kg, po qd for 5 days measured after 24 hrs last post dose; type: functional; details: dose mg/kg 50-120; in short: as §5
compound,measurement,setting,value
O=C(CCc1cn(Cc2ccc(Cl)cc2)c2ccccc12)Nc1cccnc1,inhibition at 90 µM,[1],40%
same,inhibition at 30 µM,[2],28%
O=C(CCc1cn(Cc2ccc(Cl)cc2)c2ccccc12)Nc1ccc([N+](=O)[O-])cc1,pIC50,[3],< 4.00
same,pIC50,[4],3.97
same,inhibition at 90 µM,[1],92%
same,inhibition,Mus musculus [5],Active
same,pIC50,[6],4.47
same,Activity,[7],Non-toxic
same,Activity,Mus musculus [8],Non-toxic
same,pIC50,[9],< 4.00
same,pIC50,[10],< 4.00
same,inhibition,Mus musculus [11],Dose-dependent effect
same,pIC50,[12],< 4.00
same,pIC50,[13],4.70
same,inhibition,Splenocyte [14],Dose-dependent effect
same,pIC50,[15],4.48
same,pIC50,[16],4.42
same,inhibition at 30 µM,[2],87%
same,pIC50,Aurora kinase A,< 4.00
same,pIC50,[17],< 4.00
O=C(CCc1cn(Cc2ccc(Cl)cc2)c2ccccc12)Nc1cccc2cnccc12,inhibition at 90 µM,[1],17%
same,inhibition,Splenocyte [18],inactive
O=C(CCc1cn(Cc2ccc(Cl)cc2)c2ccccc12)Nc1cccc2ncccc12,inhibition,Splenocyte [19],inactive
same,inhibition,Splenocyte [18],inactive
O=C(CCc1cn(Cc2ccc(Cl)cc2)c2ccccc12)Nc1ccnc2ccccc12,inhibition at 90 µM,[1],37%
same,inhibition at 30 µM,[2],20%
O=C(CCc1cn(Cc2ccc(Cl)cc2)c2ccccc12)Nc1ccccc1,inhibition,Splenocyte [19],inactive
same,inhibition,Splenocyte [18],inactive
O=C(CCc1cn(Cc2ccc(Cl)cc2)c2ccccc12)Nc1ccncc1,pIC50,[3],< 4.00
same,pIC50,[4],3.87
same,inhibition at 90 µM,[1],87%
same,pIC50,[6],4.28
same,pIC50,[9],< 4.00
same,inhibition (INH),Mus musculus [20],69%
same,pIC50,[10],< 4.00
same,pIC50,[12],< 4.00
same,pIC50,[13],4.77
same,pIC50,[15],4.59
same,pIC50,[16],4.52
same,inhibition at 30 µM,[2],19%
same,pIC50,Aurora kinase A,< 4.00
same,pIC50,[17],< 4.00
O=C(CCc1cn(Cc2ccc(Cl)cc2)c2ccccc12)Nc1ccc2ncccc2c1,inhibition at 90 µM,[1],86%
same,inhibition,Splenocyte [18],inactive
O=C(CCc1cn(Cc2ccc(Cl)cc2)c2ccccc12)Nc1ccc(C(F)(F)F)cc1,inhibition at 90 µM,[1],18%
Nc1ccc(NC(=O)CCc2cn(Cc3ccc(Cl)cc3)c3ccccc23)cc1,inhibition,Splenocyte [19],inactive
same,inhibition,Splenocyte [18],inactive
N#Cc1ccc(NC(=O)CCc2cn(Cc3ccc(Cl)cc3)c3ccccc23)cc1,inhibition at 90 µM,[1],78%
same,inhibition at 30 µM,[2],30%
O=C(CCc1cn(Cc2ccc(Cl)cc2)c2ccccc12)Nc1ccccn1,inhibition at 90 µM,[1],26%
same,inhibition,Splenocyte [18],inactive

# Reference: ChEMBL document CHEMBL1221237, “Synthesis of N-aryl-3-(indol-3-yl)propanamides and their immunosuppressive activities” (Bioorg Med Chem Lett, 2010)
